Assay results from ChEMBL document CHEMBL3352312, “Synthesis of linear and cyclic guazatine derivatives endowed with antibacterial activity” (Bioorg Med Chem Lett, 2014).

Key:
[1] = test system: Acinetobacter baumannii; assay: Antibacterial activity against Acinetobacter baumannii ATCC 17978 after 16 to 18 hrs by microbroth dilution method; type: functional
Method in brief: (§1)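 Broth microdilution in Mueller–Hinton broth following CLSI recommendations. Strains came from ATCC or CCUG collections or the authors' clinical isolates. Compounds were dissolved in DMSO as a 100 mg/ml stock and then diluted in culture medium. Inoculum was 5 × 10⁴ CFU/well. MIC was read after 16–18 h incubation at 35–37 °C.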

[2] = test system: Aeromonas hydrophila; assay: Antibacterial activity against Aeromonas hydrophila ATCC 7966 after 16 to 18 hrs by microbroth dilution method; type: functional; method in brief: as §1
[3] = test system: Elizabethkingia meningoseptica; assay: Antibacterial activity against Elizabethkingia meningoseptica CCUG 4310 after 16 to 18 hrs by microbroth dilution method; type: functional; method in brief: as §1
[4] = test system: Escherichia coli; assay: Antibacterial activity against Escherichia coli CCUGT after 16 to 18 hrs by microbroth dilution method; type: functional; method in brief: as §1
[5] = test system: Klebsiella pneumoniae; assay: Antibacterial activity against Klebsiella pneumoniae ATCC 13833 after 16 to 18 hrs by microbroth dilution method; type: functional; method in brief: as §1
[6] = test system: Pseudomonas aeruginosa; assay: Antibacterial activity against Pseudomonas aeruginosa ATCC 27853 after 16 to 18 hrs by microbroth dilution method; type: functional; method in brief: as §1
[7] = test system: Bacillus subtilis; assay: Antibacterial activity against Bacillus subtilis ATCC 6633 after 16 to 18 hrs by microbroth dilution method; type: functional; method in brief: as §1
[8] = test system: Enterococcus faecalis; assay: Antibacterial activity against Enterococcus faecalis ATCC 19433 after 16 to 18 hrs by microbroth dilution method; type: functional; method in brief: as §1
[9] = test system: Staphylococcus aureus; assay: Antibacterial activity against Staphylococcus aureus ATCC 25923 after 16 to 18 hrs by microbroth dilution method; type: functional
Method in brief: (§2)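 Broth microdilution MIC per CLSI in Mueller–Hinton broth. Inoculum 5 × 10⁴ CFU/well. Compounds dissolved in DMSO at 100 mg/ml, then diluted in culture medium. Plates incubated 16–18 h at 35–37 °C before reading the MIC. Strains were taken from ATCC or CCUG collections or from the authors' clinical isolate collection.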

[10] = test system: Staphylococcus epidermidis; assay: Antibacterial activity against Staphylococcus epidermidis ATCC 14990 after 16 to 18 hrs by microbroth dilution method; type: functional; method in brief: as §1
[11] = test system: Streptococcus pyogenes; assay: Antibacterial activity against Streptococcus pyogenes ATCC 12344 after 16 to 18 hrs by microbroth dilution method; type: functional; method in brief: as §1
[12] = test system: Acinetobacter baumannii; assay: Antibacterial activity against penicillin/expanded-spectrum cephalosporin/carbapenem/aztreonam/aminoglycoside/fluoroquinolone/fosfomycin/trimethoprim/sulfamethoxazole-resistant Acinetobacter baumannii AC-54/97 after 16 to 18 hrs by microbroth dilution method; type: functional; method in brief: as §2
[13] = test system: Achromobacter xylosoxidans; assay: Antibacterial activity against penicillin/expanded-spectrum cephalosporin/carbapenem/aminoglycoside-resistant Achromobacter xylosoxidans AX 22 after 16 to 18 hrs by microbroth dilution method; type: functional; method in brief: as §2
[14] = test system: Alcaligenes faecalis; assay: Antibacterial activity against expanded-spectrum cephalosporin/carbapenem/monobactam-resistant Alcaligenes faecalis 424/98 after 16 to 18 hrs by microbroth dilution method; type: functional; method in brief: as §2
[15] = test system: Enterobacter cloacae; assay: Antibacterial activity against penicillin/CEPH/carbapenem/aminoglycoside/fluoroquinolone-resistant Enterobacter cloacae VA-417/02 after 16 to 18 hrs by microbroth dilution method; type: functional; method in brief: as §2
[16] = test system: Klebsiella pneumoniae; assay: Antibacterial activity against penicillin/expanded-spectrum cephalosporin/carbapenem/aminoglycoside/fluoroquinolone/trimethoprim/sulfamethoxazole-resistant Klebsiella pneumoniae 7023 after 16 to 18 hrs by microbroth dilution method; type: functional; method in brief: as §2
[17] = test system: Pseudomonas aeruginosa; assay: Antibacterial activity against penicillin/expanded-spectrum cephalosporin/carbapenem/aminoglycoside-resistant Pseudomonas aeruginosa 101/1477 after 16 to 18 hrs by microbroth dilution method; type: functional; method in brief: as §2
[18] = test system: Pseudomonas aeruginosa; assay: Antibacterial activity against penicillin/expanded-spectrum cephalosporin/carbapenem/monobactam/aminoglycoside/fluoroquinolone-resistant Pseudomonas aeruginosa VR-143/97 after 16 to 18 hrs by microbroth dilution method; type: functional; method in brief: as §2
[19] = test system: Stenotrophomonas maltophilia; assay: Antibacterial activity against penicillin/expanded-spectrum cephalosporin/carbapenem/monobactam/aminoglycoside/trimethoprim/sulfamethoxazole/fosfomycin-resistant Stenotrophomonas maltophilia 634/08 after 16 to 18 hrs by microbroth dilution method; type: functional; method in brief: as §2
[20] = test system: Staphylococcus aureus; assay: Antibacterial activity against penicillin-resistant Staphylococcus aureus ATCC 43300 after 16 to 18 hrs by microbroth dilution method; type: functional; method in brief: as §2
[21] = test system: Staphylococcus aureus; assay: Antibacterial activity against glycopeptide-resistant Staphylococcus aureus ATCC 700699 (VanA) after 16 to 18 hrs by microbroth dilution method; type: functional; method in brief: as §2
[22] = test system: Staphylococcus haemolyticus; assay: Antibacterial activity against aminoglycoside-resistant Staphylococcus haemolyticus SI-6/2011 after 16 to 18 hrs by microbroth dilution method; type: functional; method in brief: as §2
[23] = test system: Staphylococcus warneri; assay: Antibacterial activity against penicillin/aminoglycoside-resistant Staphylococcus warneri SI-5/2011 after 16 to 18 hrs by microbroth dilution method; type: functional; method in brief: as §2
[24] = test system: Staphylococcus hominis; assay: Antibacterial activity against linezolid-resistant Staphylococcus hominis SI-7/2011 after 16 to 18 hrs by microbroth dilution method; type: functional; method in brief: as §2
[25] = Apparent permeability of the compound at pH 7.4 after 5 hrs by PAMPA; type: physicochemical
Method in brief: (§3)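 Parallel artificial membrane permeability assay run at physiological pH 7.4 and at alkaline pH 10.0, the duodenal-like condition, as a gastrointestinal permeability model. Apparent permeability (P_app) is reported in nm/s, together with the percentage of compound retained in the membrane.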

[26] = Apparent permeability of the compound at pH 10.0 after 5 hrs by PAMPA; type: physicochemical; method in brief: as §3
[27] = Apparent permeability of the compound assessed as membrane retention at pH 7.4 after 5 hrs by PAMPA; type: physicochemical; details: pH 7.4, 5 h; method in brief: as §3
[28] = Apparent permeability of the compound assessed as membrane retention at pH 10.0 after 5 hrs by PAMPA; type: physicochemical; details: pH 10, 5 h; method in brief: as §3
[29] = Solubility of the compound in pure water at 1.2 mg after 24 to 36 hrs by LC-MS/MS analysis; type: physicochemical
[30] = Metabolic stability in human liver microsomes after 60 mins by LC-UV-MS analysis; type: ADME; details: read-out: Stability
[31] = molecular target: Albumin (Homo sapiens, UniProt P02768); assay: Binding affinity to human serum albumin after 30 mins by fluorescence spectroscopic analysis; type: ADME
Sequence of Albumin (P02768 whole entry): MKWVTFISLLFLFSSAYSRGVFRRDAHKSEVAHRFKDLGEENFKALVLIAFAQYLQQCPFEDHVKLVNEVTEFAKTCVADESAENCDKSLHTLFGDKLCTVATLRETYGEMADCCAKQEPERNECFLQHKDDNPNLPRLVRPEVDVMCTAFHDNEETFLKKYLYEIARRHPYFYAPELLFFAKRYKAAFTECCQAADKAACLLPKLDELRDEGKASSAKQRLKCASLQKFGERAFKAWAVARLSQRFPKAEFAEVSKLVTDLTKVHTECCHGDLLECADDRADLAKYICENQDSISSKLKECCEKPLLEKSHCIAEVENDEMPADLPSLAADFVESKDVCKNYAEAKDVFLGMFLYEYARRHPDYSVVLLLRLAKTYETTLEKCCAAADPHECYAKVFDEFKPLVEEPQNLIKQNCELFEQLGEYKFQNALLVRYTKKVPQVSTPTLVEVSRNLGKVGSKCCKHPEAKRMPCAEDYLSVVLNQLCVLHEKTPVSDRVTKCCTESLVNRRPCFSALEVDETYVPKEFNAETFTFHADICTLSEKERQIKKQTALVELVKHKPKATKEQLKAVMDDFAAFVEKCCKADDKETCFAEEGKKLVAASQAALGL

[32] = Cytotoxicity against human HeLa cells after 24 hrs; type: cell-based
[33] = Cytotoxicity against human HeLa cells after 48 hrs; type: cell-based
[34] = Ratio of CC50 for human HeLa cells to MIC for Escherichia coli CCUGT
[35] = Ratio of CC50 for human HeLa cells to MIC for Klebsiella pneumoniae 7023

N=C(N)NCCCCCCCCNCCCCCCCCNC(=N)NCC1CC1.O=C(O)C(F)(F)F.O=C(O)C(F)(F)F.O=C(O)C(F)(F)F
MIC [1]: 4 mg/L
MIC [2]: 8 mg/L
MIC [3]: 32 mg/L
MIC [4]: 0.5 mg/L
MIC [5]: 1 mg/L
MIC [6]: 8 mg/L
MIC [7]: 0.5 mg/L
MIC [8]: 1 mg/L
MIC [9]: 4 mg/L
MIC [10]: 0.5 mg/L
MIC [11]: < 0.125 mg/L
MIC [12]: 4 mg/L
MIC [13]: 4 mg/L
MIC [14]: 4 mg/L
MIC [15]: 2 mg/L
MIC [16]: 2 mg/L
MIC [17]: 8 mg/L
MIC [18]: 8 mg/L
MIC [19]: 4 mg/L
MIC [20]: 4 mg/L
MIC [21]: 4 mg/L
MIC [22]: 2 mg/L
MIC [23]: 2 mg/L
MIC [24]: 2 mg/L
Papp at 5 h [25]: 9.5 nm/s
Papp at 5 h [26]: 167 nm/s
Papp [27]: 8.8%
Papp [28]: 60.6%
solubility [29]: 0.966 mg/mL
remaining at 1 h [30]: > 99%
Kd [31]: 26.5 µM
CC50 at 24 h [32]: 92.6 µM
CC50 at 48 h [33]: 62 µM
Ratio [34]: >=70
Ratio [35]: >=70
